Source: ChEMBL document CHEMBL1806473, “Structure-based optimization of click-based histone deacetylase inhibitors” (Eur J Med Chem, 2011)

Key:
SF-268 = assay: Antiproliferative activity against human SF268 cells by SRB assay; type: functional
Method in brief: (§1)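 Tested in the NCI in vitro human tumor cell line screen, run by the National Cancer Institute. Each compound was given at five concentrations (100, 10, 1.0, 0.1 and 0.01 μM). GI50 is the drug concentration that reduces growth of treated cells to half that of control cells during drug incubation, judged from the SRB signal.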

K562 = assay: Cytotoxicity against human K562 cells; type: cell-based
NCI-H322M [1] = assay: Cytotoxicity against human NCI-H322M cells; type: cell-based
NCI-H322M [2] = assay: Antiproliferative activity against human NCI-H322M cells by SRB assay; type: functional; method in brief: as §1
SF-295 = assay: Cytotoxicity against human SF295 cells; type: cell-based
Method in brief: (§2)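 Tested in the NCI in vitro disease-oriented human tumour cell line screen, with screening performed by NCI. Growth was read by SRB signal over the drug incubation period at five concentrations: 100, 10, 1.0, 0.1 and 0.01 μM. GI50 is the concentration that reduces growth of treated cells to half that of control cells.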

TK-10 = assay: Antiproliferative activity against human TK10 cells by SRB assay; type: functional
Method in brief: (§3)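 Cell growth was tested in the NIH in vitro disease-oriented human tumor cell line screen, which NCI ran for these compounds. Compounds were tested at five concentrations (100, 10, 1.0, 0.1 and 0.01 μM), and growth was read by SRB signal. GI50 is the drug concentration that reduces growth of treated cells to half that of control cells during drug incubation.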

OVCAR-8 = assay: Antiproliferative activity against human OVCAR8 cells by SRB assay; type: functional; method in brief: as §1
SK-MEL-2 [3] = assay: Cytotoxicity against human SK-MEL-2 cells; type: cell-based; method in brief: as §2
BT-549 = assay: Cytotoxicity against human BT549 cells; type: cell-based
SNB-75 [4] = assay: Cytotoxicity against human SNB75 cells; type: cell-based
Method in brief: (§4)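 Screened by NCI in its in vitro disease-oriented human tumour cell line panel. Compounds tested at five concentrations (100, 10, 1.0, 0.1 and 0.01 μM). Growth read by sulforhodamine B (SRB) signal. GI50 is the concentration reducing growth of treated cells to half that of control cells during the drug incubation.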

UACC-62 = assay: Antiproliferative activity against human UACC62 cells by SRB assay; type: functional; method in brief: as §3
SR = assay: Antiproliferative activity against human SR cells by SRB assay; type: functional; method in brief: as §3
HT-29 = assay: Antiproliferative activity against human HT-29 cells by SRB assay; type: functional; method in brief: as §1
OVCAR-3 = assay: Cytotoxicity against human OVCAR3 cells; type: cell-based; method in brief: as §2
CCRF-CEM [5] = assay: Cytotoxicity against human CCRF-CEM cells; type: cell-based
UO-31 = assay: Cytotoxicity against human UO31 cells; type: cell-based; method in brief: as §4
SF-539 [6] = assay: Antiproliferative activity against human SF539 cells by SRB assay; type: functional; method in brief: as §1
MDA-MB-435 [7] = assay: Cytotoxicity against human MDA-MB-435 cells; type: cell-based
KM12 = assay: Antiproliferative activity against human KM12 cells by SRB assay; type: functional; method in brief: as §1
PC-3 = assay: Antiproliferative activity against human PC3 cells by SRB assay; type: functional; method in brief: as §1
OVCAR-4 [8] = assay: Antiproliferative activity against human OVCAR4 cells by SRB assay; type: functional; method in brief: as §1
DU-145 [9] = assay: Antiproliferative activity against human DU145 cells by SRB assay; type: functional; method in brief: as §1
COLO 205 [10] = assay: Cytotoxicity against human COLO205 cells; type: cell-based; method in brief: as §2
786-0 = assay: Antiproliferative activity against human 786-0 cells by SRB assay; type: functional; method in brief: as §1
MDA-MB-231 = assay: Cytotoxicity against human MDA-MB-231 cells; type: functional; method in brief: as §2
EKVX = assay: Cytotoxicity against human EKVX cells; type: cell-based; method in brief: as §2
NCI-H226 = assay: Antiproliferative activity against human NCI-H226 cells by SRB assay; type: functional; method in brief: as §1
IGROV-1 = assay: Antiproliferative activity against human IGROV1 cells by SRB assay; type: functional; method in brief: as §1
SK-OV-3 = assay: Antiproliferative activity against human SKOV3 cells by SRB assay; type: functional; method in brief: as §1
SW-620 = assay: Cytotoxicity against human SW620 cells; type: cell-based; method in brief: as §4
SF-539 [11] = assay: Cytotoxicity against human SF539 cells; type: cell-based; method in brief: as §2
DU-145 [12] = assay: Cytotoxicity against human DU145 cells; type: cell-based; method in brief: as §2
HL-60(TB) = assay: Cytotoxicity against human HL-60(TB) cells; type: cell-based
SNB-75 [13] = assay: Antiproliferative activity against human SNB75 cells by SRB assay; type: functional; method in brief: as §3
A549 [14] = assay: Antiproliferative activity against human A549 cells by SRB assay; type: functional; method in brief: as §1
NCI-H23 [15] = assay: Antiproliferative activity against human NCI-H23 cells by SRB assay; type: functional; method in brief: as §1
COLO 205 [16] = assay: Antiproliferative activity against human COLO205 cells by SRB assay; type: functional; method in brief: as §1
U-251 = assay: Cytotoxicity against human U251 cells; type: cell-based; method in brief: as §4
SK-MEL-2 [17] = assay: Antiproliferative activity against human SK-MEL-2 cells by SRB assay; type: functional; method in brief: as §1
SNB-19 = assay: Antiproliferative activity against human SNB19 cells by SRB assay; type: functional; method in brief: as §1
RXF 393 [18] = assay: Antiproliferative activity against human RXF393 cells by SRB assay; type: functional; method in brief: as §1
MDA-MB-435 [19] = assay: Antiproliferative activity against human MDA-MB-435 cells by SRB assay; type: functional; method in brief: as §1
A549 [20] = assay: Cytotoxicity against human A549 cells; type: cell-based; method in brief: as §2
CAKI-1 [21] = assay: Antiproliferative activity against human Caki1 cells by SRB assay; type: functional; method in brief: as §1
CAKI-1 [22] = assay: Cytotoxicity against human Caki1 cells; type: cell-based
HCT-116 = assay: Antiproliferative activity against human HCT116 cells by SRB assay; type: functional; method in brief: as §1
NCI-H23 [23] = assay: Cytotoxicity against human NCI-H23 cells; type: cell-based
RPMI-8226 = assay: Cytotoxicity against human RPMI8226 cells; type: cell-based; method in brief: as §2
RXF 393 [24] = assay: Cytotoxicity against human RXF393 cells; type: cell-based; method in brief: as §2
SN12C = assay: Cytotoxicity against human SN12C cells; type: cell-based; method in brief: as §4
NCI-H460 [25] = assay: Cytotoxicity against human NCI-H460 cells; type: cell-based
CCRF-CEM [26] = assay: Antiproliferative activity against human CCRF-CEM cells by SRB assay; type: functional; method in brief: as §1
NCI-H522 = assay: Cytotoxicity against human NCI-H522 cells; type: cell-based; method in brief: as §2
OVCAR-4 [27] = assay: Cytotoxicity against human OVCAR4 cells; type: cell-based
MOLT-4 = assay: Cytotoxicity against human MOLT4 cells; type: cell-based
NCI-H460 [28] = assay: Antiproliferative activity against human NCI-H460 cells by SRB assay; type: functional; method in brief: as §1
UACC-257 = assay: Cytotoxicity against human UACC257 cells; type: cell-based; method in brief: as §4
HOP-92 = assay: Antiproliferative activity against human HOP92 cells by SRB assay; type: functional; method in brief: as §1
T47D = assay: Antiproliferative activity against human T47D cells by SRB assay; type: functional; method in brief: as §3

`CC(C)C(/C=C/c1ccccc1)n1cc(/C=C/C(=O)NO)nn1` (centres undefined) was tested, and the GI50 (SF-268) was 1.87 µM, the LC50 (K562) was over 100 µM and the LC50 (NCI-H322M [1]) was over 100 µM. For the same molecule, the GI50 (NCI-H322M [2]) was 1.36 µM, the LC50 (SF-295) was 58.3 µM and the GI50 (TK-10) was 0.531 µM. For the same molecule, the GI50 (OVCAR-8) was 0.816 µM, the LC50 (SK-MEL-2 [3]) was over 100 µM and the LC50 (BT-549) was over 100 µM. It also gave an LC50 (SNB-75 [4]) of 38.3 µM, a GI50 (UACC-62) of 0.642 µM and a GI50 (SR) of 0.213 µM. It also gave a GI50 (HT-29) of 0.827 µM, an LC50 (OVCAR-3) of 22.1 µM and an LC50 (CCRF-CEM [5]) of over 100 µM. It also gave an LC50 (UO-31) of 40.9 µM, a GI50 (SF-539 [6]) of 1.19 µM and an LC50 (MDA-MB-435 [7]) of 31.6 µM. It also gave a GI50 (KM12) of 1.22 µM, a GI50 (PC-3) of 1.65 µM and a GI50 (OVCAR-4 [8]) of 4.06 µM. It also gave a GI50 (DU-145 [9]) of 1.09 µM, an LC50 (COLO 205 [10]) of 6.1 µM and a GI50 (786-0) of 1.59 µM. For the same molecule, the LC50 (MDA-MB-231) was 73.4 µM, the LC50 (EKVX) was over 100 µM and the GI50 (NCI-H226) was 2.38 µM. For the same molecule, the GI50 (IGROV-1) was 1.08 µM, the GI50 (SK-OV-3) was 1.49 µM and the LC50 (SW-620) was 9.22 µM. The LC50 (SF-539 [11]) was 8.21 µM, the LC50 (DU-145 [12]) was over 100 µM and the LC50 (HL-60(TB)) was over 100 µM. For the same molecule, the GI50 (SNB-75 [13]) was 1.82 µM, the GI50 (A549 [14]) was 1.33 µM and the GI50 (NCI-H23 [15]) was 1.64 µM. It also gave a GI50 (COLO 205 [16]) of 0.932 µM, an LC50 (U-251) of 5.66 µM and a GI50 (SK-MEL-2 [17]) of 1.52 µM. It also gave a GI50 (SNB-19) of 2.41 µM, a GI50 (RXF 393 [18]) of 1.19 µM and a GI50 (MDA-MB-435 [19]) of 0.719 µM. For the same molecule, the LC50 (A549 [20]) was 88.7 µM, the GI50 (CAKI-1 [21]) was 0.487 µM and the LC50 (CAKI-1 [22]) was 6.3 µM. The GI50 (HCT-116) was 0.316 µM, the LC50 (NCI-H23 [23]) was 12.6 µM and the LC50 (RPMI-8226) was over 100 µM. For the same molecule, the LC50 (RXF 393 [24]) was 7.68 µM, the LC50 (SN12C) was over 100 µM and the LC50 (NCI-H460 [25]) was 42.9 µM. It also gave a GI50 (CCRF-CEM [26]) of 0.351 µM, an LC50 (NCI-H522) of 8.48 µM and an LC50 (OVCAR-4 [27]) of 71.4 µM. For the same molecule, the LC50 (MOLT-4) was over 100 µM, the GI50 (NCI-H460 [28]) was 0.761 µM and the LC50 (UACC-257) was 88.3 µM. The GI50 (HOP-92) was 1.73 µM and the GI50 (T47D) was 1.24 µM.
